Each structure is given as a SMILES string. The source made the active and inactive calls. The calls are words filed in the database; no cut-off is given here.

Data set [1] has as its target T1, Hemoglobin HbA (Homo sapiens) (UniProt P69905+P68871). The experiment in a line: Drug reactivity against betacys93 in hemoglobin (unknown origin) assessed as free SH in betacys93 at 2 mM incubated for 16 hrs by UPLC-MS analysis relative to control. The format is protein-complex assay. The note with it: in the assay text read “by DTNB disulfide exchange assay” for “by UPLC-MS analysis”. In a few lines:
(§1)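 Hb (50 µM in PBS) was reacted with 2 mM compound (final) at room temperature for 2 h or 16 h. Hb was recovered by centrifugation and 10 kDa ultrafiltration, then washed. Samples were incubated in 0.1 M potassium phosphate pH 8.0 with DTNB for 1 h at 25 °C. Hb content was taken from A576 and free thiol from 2-nitrobenzoate at A412 (ε 14 150 M-1 cm-1). Values are the mean of quadruplicates ± SD. % adduct = 100 − available SH from two βCys93.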

In data set [2] the target is T1, Hemoglobin HbA (Homo sapiens). Briefly: Binding affinity to hemoglobin in whole blood (unknown origin) at 1 mM incubated for 2 hrs relative to control. The format is tissue-based. In a few lines: (§2)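 Normal human whole blood at 20% hematocrit was incubated with compound (1 mM and 2 mM final) for 2 h at 37 °C. Hb–O2 affinity was then measured from oxygen equilibrium curves. Runs were done at least in triplicate.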

The subject of the next data set is Erythrocyte. The experiment in a line: Anti-sickling activity in RBC derived from patient homozygous SS at 2 mM […] by microscopic analysis relative to control. It counts as functional, Homo sapiens.
Data set [3] deals with T1, Hemoglobin HbA (Homo sapiens). The experiment in a line: Drug reactivity against betacys93 in hemoglobin (unknown origin) assessed as betacys93-compound adduct formation at 2 mM incubated for 16 hrs by UPLC-MS analysis relative to control. The note with it: in the assay text read “by DTNB disulfide exchange assay” for “by UPLC-MS analysis”. It counts as protein-complex assay. The gist of the method: as §1

The target is the same in data set [4]. The experiment in a line: Binding affinity to hemoglobin in whole blood (unknown origin) incubated for 2 hrs. It counts as tissue-based. The gist of the method:
as §2

The target is the same in data set [5]. The experiment in a line: Binding affinity to hemoglobin in whole blood (unknown origin) at 2 mM incubated for 8 hrs. The format is tissue-based. The gist of the method:
(§3)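 Normal whole blood was incubated with 2 mM compound at 37 °C for up to 24 h. Aliquots taken at 1, 2, 4, 8 and 24 h were assessed by oxygen equilibrium curves, with DMSO as vehicle control.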

Data set [6] shares this target. The experiment in a line: Binding affinity to hemoglobin in whole blood (unknown origin) at 2 mM incubated for 2 hrs relative to control. The format is tissue-based. In a few lines:
as §2

Data set [7] has the same target. Briefly: Drug reactivity against betacys93 in hemoglobin (unknown origin) assessed as betacys93-compound adduct formation at 2 mM incubated for 2 hrs by UPLC-MS analysis relative to control. It counts as protein-complex assay. Particulars: in the assay text read “by DTNB disulfide exchange assay” for “by UPLC-MS analysis”. The gist of the method:
as §1

The target is the same in data set [8]. The experiment in a line: Binding affinity to hemoglobin in whole blood (unknown origin) at 2 mM incubated for 24 hrs. It counts as tissue-based. In a few lines: as §3
Data set [9] is described as follows: Drug reactivity against cysteine in PBS buffer at 2 mM incubated for 3 hrs by UPLC-MS analysis relative to control.
Data set [10] is described as follows: Drug reactivity against cysteine in PBS buffer assessed as assessed as cysteine-compound adduct formation at 2 mM incubated for 3 hrs by UPLC-MS analysis relative to control.
A short description of data set [11]: Acute toxicity in Swiss albino mouse assessed as mortality at 2000 mg/kg, po via gavage measured after 24 hrs by OECD 423 guideline based method. Particulars: in vivo. The format is organism-based. In a few lines:
(§4)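 Male and female Swiss albino mice (22–27 g, 8–10 weeks) were held at about 23 °C on a 12 h light/dark cycle with free food and water. Dosing was a single oral gavage of a 10% suspension in water with 0.5% Tween 80. Groups of n = 3 received 2000 mg/kg (days 1 and 2) or 5000 mg/kg (day 3). Toxic signs and mortality were watched for 24 h.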

Data set [12] is described as follows: Acute toxicity in Swiss albino mouse assessed as mortality at 5000 mg/kg, po via gavage measured after 24 hrs by OECD 423 guideline based method. It counts as organism-based. Particulars: in vivo. The gist of the method:
as §4

T1 sequence (P68871 2-147 partner limits assumed): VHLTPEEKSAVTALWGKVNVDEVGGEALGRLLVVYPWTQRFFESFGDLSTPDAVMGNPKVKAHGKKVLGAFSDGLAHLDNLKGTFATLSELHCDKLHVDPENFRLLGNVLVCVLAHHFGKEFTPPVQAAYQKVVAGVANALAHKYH
T1 sequence (P69905 2-142 limits assumed): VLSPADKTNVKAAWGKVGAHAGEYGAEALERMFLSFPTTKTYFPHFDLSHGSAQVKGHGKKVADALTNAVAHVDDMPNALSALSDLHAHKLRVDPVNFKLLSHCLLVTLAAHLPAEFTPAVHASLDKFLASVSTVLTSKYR

Consider `O=C(O)CCCOc1ccc(C(=O)/C=C/c2ncc[nH]2)cc1Cl`, for which the Activity in data set [1] came out at 70%; in data set [2], 1.9%; in the data set on Erythrocyte, 2%; in [3], 30%; in data set [6], 4.5%; in data set [7] it was 11%. Also, the outcome in data set [4] and in [5] was Active.

For the compound `O=C(/C=C/c1ncc[nH]1)c1ccc(OC2CCCCO2)cc1` (configuration not stated), the outcome in data set [8] and in [4] was Active. For the same compound, the Activity in data set [2] stood at 9.9%; in the data set with Erythrocyte it was 7%; in data set [9], 45.1%; in data set [10] it was 54.9%; in data set [6], 15.2%.

`COc1ccc(C(=O)/C=C/c2ncc[nH]2)cc1OC`: the Activity in [1] came out at 80%; in data set [2], 6.5%; in the data set on Erythrocyte, 5%; in [3], 20%; in [9], 46.3%; in [10], 53.7%. In addition, the results for the Activity in [6] and in [7] were 6.5% and 9%, respectively. For the same compound, the result in data set [4] and in data set [5] was Active.

On to `O=C(/C=C/c1ncc[nH]1)c1ccccc1`, for which the Activity stood at 79% in [1]; 7% in data set [2]; 7% in the data set with Erythrocyte; 21% in data set [3]; 80.4% in [9]; 19.6% in data set [10]. Besides, the Activity was found to be 11.3% in data set [6] and 10% in data set [7]. In addition, the result in data set [8] and in [4] was Active.

Turning to `COc1ccc(C(=O)/C=C/c2ncc[nH]2)cc1`, the Activity in data set [1] is 63%; in [2], 8.2%; with Erythrocyte it was 9%; in data set [3], 37%; in data set [9], 23%; in data set [11], “Non-Toxic”. Also, the Activity is 77% in [10], 11.8% in data set [6], “Toxic” in data set [12] and 11% in [7]. For the same compound, the result in data set [8] and in [4] was Active.
